Assay [1] has as its target T1, human FFA4 (Homo sapiens, UniProt Q5NUL3).
T1 sequence (Q5NUL3 1-361): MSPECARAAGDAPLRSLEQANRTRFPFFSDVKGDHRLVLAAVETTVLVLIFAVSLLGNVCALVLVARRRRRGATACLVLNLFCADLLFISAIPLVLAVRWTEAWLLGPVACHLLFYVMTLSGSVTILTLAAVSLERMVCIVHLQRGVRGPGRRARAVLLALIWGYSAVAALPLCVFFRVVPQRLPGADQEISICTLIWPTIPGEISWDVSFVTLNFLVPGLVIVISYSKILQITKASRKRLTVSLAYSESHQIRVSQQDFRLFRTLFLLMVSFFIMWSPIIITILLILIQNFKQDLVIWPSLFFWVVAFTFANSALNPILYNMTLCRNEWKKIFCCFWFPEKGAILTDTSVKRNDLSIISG
The experiment in a line: DMR agonist assay in CHO-FFA4 cells. The format is cell-based. The following applies: for EC50: CHO-FFA4 cell, EC50, NPs-derived FFA4 agonists, DMR, CHO-FFA4 cells; for Selectivity between FFA4 and FFA1: comparison of DMR activity in CHO-FFA4 and CHO-FFA1 cells; for DMR response relative to the TUG891-induced response: screening of 140 natural compounds in CHO-FFA4 cells, of the TUG891-induced response (∼80 pm); for DMR response in CHO-FFA4 cells: 100 μM ALA, 12.5 μM GW9508, 10 μM TAK875 (Fig. 2A).

In assay [2] the test system is HT29 cells. Kind of assay: DMR agonist assay in HT29 cells. The format is cell-based, Human. The following applies: for EC50: Homo sapiens, HT-29, read-out: HT29 cell, EC50, NPs-derived FFA4 agonists, DMR, HT29 cells.
The target of assay [3] is T1, human FFA4. Kind of assay: FLIPR calcium flux assay in CHO-FFA4 cells. The format is cell-based. To be noted: acetylshikonin 100 μM, TUG891 15 μM. On the technique in general: A change in cytosolic calcium serves as a functional read-out for many receptors and channels.
For assay [4], the target named is T2, human FFA1 (Homo sapiens, UniProt O14842). The experiment in a line: DMR agonist assay in CHO-FFA1 cells. To be noted: for EC50: CHO-FFA1 cell, EC50, NPs-derived FFA4 agonists. The assay is classed as cell-based.
T2 sequence (O14842 whole entry): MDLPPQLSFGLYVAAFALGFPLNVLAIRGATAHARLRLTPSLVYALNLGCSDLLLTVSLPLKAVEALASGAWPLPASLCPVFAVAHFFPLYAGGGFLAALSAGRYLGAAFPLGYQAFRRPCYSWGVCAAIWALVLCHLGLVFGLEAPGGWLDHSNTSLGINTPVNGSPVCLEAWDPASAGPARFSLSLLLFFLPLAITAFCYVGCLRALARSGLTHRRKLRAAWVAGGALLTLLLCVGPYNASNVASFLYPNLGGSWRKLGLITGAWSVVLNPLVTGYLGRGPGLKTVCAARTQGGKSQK
Assay [5] concerns the target T2, human FFA1. The experiment in a line: DMR desensitization assay in CHO-FFA1 cells. The format is cell-based. The following applies: CHO-FFA1 cell Desensitization IC50, IC50 to desensitize the DMR of 1 μM GW9508 in CHO-FFA1 cells.
Assay [6] deals with CHO-K1 cells. The experiment in a line: DMR agonist assay in parental CHO-K1 cells. The format is cell-based, Chinese hamster. The method in brief: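 Parental CHO-K1 cells were grown in Ham's F12K with 10% FBS, then seeded on biosensor microplates overnight to a confluent monolayer. Cells were washed twice and held 1–2 h in HBSS, 10 mM HEPES, pH 7.2, 0.1% BSA. After a 2 min baseline, the test compound, diluted in the same buffer, was added. Label-free DMR was recorded for 1 h.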

Assay [7] concerns HT29 cells. The experiment in a line: DMR desensitization assay in HT29 cells. The format is cell-based. The following applies: Homo sapiens, HT-29, read-out: HT 29 cell Desensitization IC50.
Assay [8] concerns the target T1, human FFA4. The experiment in a line: DMR desensitization assay in CHO-FFA4 cells. The assay is classed as cell-based.
Assay [9] has as its system FFA4. To be noted: read-out: EC50 as natural FFA4 agonist; literature retrieval; cited from earlier work.

A value given as a limit tells only on which side of the number the result lay.

For the compound `CC(=O)O[C@H](CC=C(C)C)C1=CC(=O)c2c(O)ccc(O)c2C1=O` [Acetylshikonin, acetylshikonin], the values for the EC50 in [1], in assay [2] and in assay [4] were 10.2 ± 2.95 µM, 2.82 ± 0.39 µM and 6.17 ± 2.81 µM, respectively. Moreover, in assay [1], the “Selectivity between FFA4 and FFA1” value is “non-selective”. The “DMR response relative to the TUG891-induced response” value in [1] is “greater than 30%”. Further, in assay [3], the “Ca2+ response in CHO-FFA4 cells” value is “produced a Ca^2+ response”.
As for `Cc1cc(O)c2c(c1)C(=O)c1cc(O)cc(O)c1C2=O` [Emodin, emodin], in assay [1], the EC50 was determined as 38.2 ± 5.02 µM; the “Selectivity between FFA4 and FFA1” value is on record as “selectivity on FFA4”; the “DMR response relative to the TUG891-induced response” value was “greater than 30%”. The EC50 in assay [2] was about 39 µM. In [4], this compound had an EC50 of over 100 µM.
Consider `O=C(O)CCc1ccc(NCc2cccc(Oc3ccccc3)c2)cc1` [GW9508], for which the “DMR response in CHO-FFA4 cells” value in assay [1] was “minor response”. Besides, the 50% inhibitory concentration (IC50) in assay [5] worked out at 0.14 ± 0.01 µM; in assay [7] it was 12 ± 2.12 µM. Besides, the “DMR response in parental CHO-K1 cells” value in assay [6] is listed as “negligible DMR response”. Moreover, the “Agonist efficacy in CHO-FFA1 cells compared with ALA” value in [4] is reported as “partial agonism”.
Turning to `Cc1cc(OCCCS(C)(=O)=O)cc(C)c1-c1cccc(COc2ccc3c(c2)OC[C@H]3CC(=O)O)c1` [TAK875], the “DMR response in CHO-FFA4 cells” value in assay [1] is “did not induce any response”. The “DMR response in HT29 cells” value in assay [2] (TAK875 at 10 μM, MEDICA16) was “did not induce an observable signal”. Also, the “DMR response in parental CHO-K1 cells” value in assay [6] is reported as “negligible DMR response”. In addition, the 50% inhibitory concentration (IC50) in [8] and in [7] was over 20 µM throughout.
Regarding `Cc1ccc(-c2ccc(F)cc2COc2ccc(CCC(=O)O)cc2)cc1` [TUG891], the “DMR response in parental CHO-K1 cells” value in [6] is recorded as “neither GSK137647A (Fig. 2F) nor TUG891 (data not shown) produced detectable DMR events”. In addition, the IC50 in assay [7] stood at 0.48 ± 0.12 µM.
Take `CC(C)=CCC/C(C)=C/CC/C(C)=C/Cc1c(O)cc(C)c(C(=O)O)c1O` [grifolic acid]: in assay [9], the 50% effective concentration (EC50) is over 30 µM.
Consider `CCCCCCCCCCCCCC[C@@H](O)[C@@H](O)[C@@H](N)CO` [phytosphingosine], for which, in assay [9], the concentration for a half-maximal effect (EC50) was 33.4 µM.

In general, EC50 refers to the concentration giving half of the maximal effect. One may read the IC50 as the concentration at which inhibition is half-maximal.

(Values after PMC9064241 (RSC Advances, 2019).)
